Laboratory results published in ChEMBL document CHEMBL1833957, “P1-substituted symmetry-based human immunodeficiency virus protease inhibitors with potent antiviral activity against drug-resistant viruses” (J Med Chem, 2011).
pEC50: −log10 of the molar value. One block for each molecule: values may come before it.

How the values were obtained:
[1] = tested on: Human immunodeficiency virus 1; test: Antiviral activity against wild type HIV1 pNL4-3 infected in human MT4 cells assessed as inhibition of virus-induced cell death after 5 days by MTT assay in presence of 50% human serum; format: functional, organism-based; settings: Human immunodeficiency virus 1, pNL4-3, MT4, 120 h
[2] = tested on: Human immunodeficiency virus 1; test: Antiviral activity against wild type HIV1 pNL4-3 infected in human MT4 cells assessed as inhibition of virus-induced cell death after 5 days by MTT assay; format: functional, organism-based; settings: Human immunodeficiency virus 1, pNL4-3, MT4, 120 h
Summary of the method: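 EC50 measured against wild-type virus in MT-4 cells, with no human serum added.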

[3] = tested on: Human immunodeficiency virus 1; test: (§1) Antiviral activity against HIV1 isolate 1 harboring protease L10I, E35D, N37D, M46I, I54V, G57R, L63P, A71V, T74P, I84V, L90M, I93L mutant infected in human MT4 cells assessed as inhibition of virus-induced cell death after 5 days by MTT assay relative to wild type HIV1 pNL4-3; format: functional
[4] = tested on: Human immunodeficiency virus 1; test: Antiviral activity against HIV1 B26 harboring protease L33F, K45I, M46I, I50V, A71V and V82F mutant infected in human MT4 cells assessed as inhibition of virus-induced cell death after 5 days by MTT assay relative to wild type HIV1 pNL4-3; format: functional
[5] = tested on: Human immunodeficiency virus 1; test: as §1, with “HIV1” for “HIV1 isolate 1”, “I13V, G16A, Q18H, L33F,” for “E35D,”, “G57R, Q61H,I62V,” for “G57R,”, “A71L, I72T, L76V, V77I, V82A, N88G,” for “A71V, T74P, I84V,”; format: functional
[6] = tested on: Human immunodeficiency virus 1; test: Antiviral activity against HIV1 A17 harboring protease L10F, V32I, M46I, I47V, Q58E and I84V mutant infected in human MT4 cells assessed as inhibition of virus-induced cell death after 5 days by MTT assay relative to wild type HIV1 pNL4-3; format: functional
[7] = AUC in rat at 5 mg/kg, po co-administered with 5 mg/kg of CYP3A4 inhibitor ritonavir; format: ADME, organism-based; settings: plasma
Summary of the method: (§2)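 Rats given 5 mg/kg orally together with 5 mg/kg ritonavir. Plasma Cmax is reported in μg/mL and AUC in μg h/mL.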

[8] = Oral bioavailability in rat at 5 mg/kg; format: ADME, organism-based; settings: in vivo
[9] = Oral bioavailability in rat at 5 mg/kg co-administered with 5 mg/kg of CYP3A4 inhibitor ritonavir relative to iv dose without ritonavir co-administration; format: ADME, organism-based; settings: in vivo
Summary of the method: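 Rats given 5 mg/kg orally with 5 mg/kg ritonavir. Bioavailability (%) is calculated against an IV dose given without ritonavir.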

[10] = Cmax in rat at 5 mg/kg, po co-administered with 5 mg/kg of CYP3A4 inhibitor ritonavir; format: ADME, organism-based; parameters: dose 5 mg/kg, route oral; settings: in vivo; summary of the method: as §2
[11] = Cmax in rat at 5 mg/kg, po; format: ADME, organism-based; parameters: dose 5 mg/kg, route oral; settings: in vivo
Summary of the method: (§3)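 Rats given a single 5 mg/kg oral dose with no ritonavir. Plasma Cmax is reported in μg/mL and AUC in μg h/mL.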

[12] = AUC in rat at 5 mg/kg, po; format: ADME, organism-based; parameters: dose 5 mg/kg, route oral; settings: plasma; summary of the method: as §3

SMILES: COC(=O)N[C@H](C(=O)N[C@@H](Cc1ccccc1)C[C@H](O)[C@H](Cc1ccc(-c2cccc(CO)c2)cc1)NC(=O)[C@@H](NC(=O)OC)C(C)(C)C)C(C)(C)C
- pEC50 [1]: 7.04
- pEC50 [2]: 7.68
- fold change (FC) [3]: 52
- fold change (FC) [4]: 1
- fold change (FC) [5]: 4
- fold change (FC) [6]: 1

SMILES: COC(=O)N[C@H](C(=O)N[C@@H](Cc1ccccc1)C[C@H](O)[C@H](Cc1ccc(-c2cncnc2)cc1)NC(=O)[C@@H](NC(=O)OC)C(C)(C)C)C(C)(C)C
- pEC50 [1]: 7.24
- pEC50 [2]: 8.70
- fold change (FC) [4]: 74
- fold change (FC) [6]: 41

SMILES: COC(=O)N[C@H](C(=O)N[C@H](Cc1ccc(-c2ccccn2)cc1)C[C@H](O)[C@H](Cc1ccccc1)NC(=O)[C@@H](N1CCN(Cc2cccc(C(C)(C)O)n2)C1=O)C(C)(C)C)C(C)(C)C
- fold change (FC) [3]: 57
- fold change (FC) [4]: 7
- fold change (FC) [5]: 2
- fold change (FC) [6]: 3

SMILES: COC(=O)N[C@H](C(=O)N[C@@H](Cc1ccccc1)C[C@H](O)[C@H](Cc1ccc(-c2ccncc2)cc1)NC(=O)[C@@H](NC(=O)OC)C(C)(C)C)C(C)(C)C
- pEC50 [1]: 7.47
- pEC50 [2]: 7.89
- fold change (FC) [4]: 3
- fold change (FC) [6]: 2

SMILES: COC(=O)N[C@H](C(=O)N[C@@H](Cc1ccccc1)C[C@H](O)[C@H](Cc1ccc(-c2ccc(CO)cc2)cc1)NC(=O)[C@@H](NC(=O)OC)C(C)(C)C)C(C)(C)C
- AUC [7]: 10 ng·h/mL
- bioavailability [8]: 0%
- pEC50 [1]: 7.74
- bioavailability [9]: 0.3%
- Cmax [10]: 10 ng/mL
- pEC50 [2]: 8.30
- fold change (FC) [3]: 45
- fold change (FC) [4]: 2
- fold change (FC) [5]: 2
- fold change (FC) [6]: 2

SMILES: COC(=O)N[C@H](C(=O)N[C@@H](Cc1ccccc1)C[C@H](O)[C@H](Cc1ccc(-c2ccc(CO)nc2)cc1)NC(=O)[C@@H](NC(=O)OC)C(C)(C)C)C(C)(C)C
- pEC50 [1]: 7.35
- pEC50 [2]: 7.85
- fold change (FC) [3]: 12
- fold change (FC) [4]: 0.6
- fold change (FC) [5]: 2
- fold change (FC) [6]: 0.2

- Cmax [11]: 20 ng/mL
- AUC [12]: 30 ng·h/mL
- AUC [7]: 1850 ng·h/mL
- bioavailability [8]: 1%
- bioavailability [9]: 63%
- Cmax [10]: 220 ng/mL
SMILES: COC(=O)N[C@H](C(=O)N[C@@H](Cc1ccccc1)C[C@H](O)[C@H](Cc1ccc(-c2cnc3ccccc3c2)cc1)NC(=O)[C@@H](NC(=O)OC)C(C)(C)C)C(C)(C)C

SMILES: COC(=O)N[C@H](C(=O)N[C@@H](Cc1ccccc1)C[C@H](O)[C@H](Cc1ccc(-c2ccccc2)cc1)NC(=O)[C@@H](NC(=O)OC)C(C)(C)C)C(C)(C)C
- pEC50 [1]: 7.02
- pEC50 [2]: 8.40
- fold change (FC) [4]: 12
- fold change (FC) [6]: 21

SMILES: COC(=O)N[C@H](C(=O)N[C@@H](Cc1ccccc1)C[C@H](O)[C@H](Cc1ccc(-c2cccc(N)c2)cc1)NC(=O)[C@@H](NC(=O)OC)C(C)(C)C)C(C)(C)C
- Cmax [11]: 100 ng/mL
- AUC [12]: 20 ng·h/mL
- AUC [7]: 70 ng·h/mL
- bioavailability [8]: 1%
- pEC50 [1]: 7.70
- bioavailability [9]: 5%
- Cmax [10]: 100 ng/mL
- pEC50 [2]: 8.30
- fold change (FC) [3]: 9
- fold change (FC) [4]: 3
- fold change (FC) [5]: 1
- fold change (FC) [6]: 3

SMILES: COC(=O)N[C@H](C(=O)N[C@@H](Cc1ccccc1)C[C@H](O)[C@H](Cc1ccc(-c2cnccn2)cc1)NC(=O)[C@@H](NC(=O)OC)C(C)(C)C)C(C)(C)C
- pEC50 [1]: 6.82
- pEC50 [2]: 7.27
- fold change (FC) [4]: 4
- fold change (FC) [6]: 7
